How the values were obtained:
[1] = Cytotoxicity against human BJ cells under dark condition measured after 72 hrs by MTT assay; type: toxicity, cell-based
Summary of the method: (§1)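 Cells grown in phenol red-free DMEM with 10 % FBS, penicillin/streptomycin, 37 °C, 5 % CO₂. Compound added 24 h after plating and incubated 4 h. Irradiated cells received 414 nm LED light at 20 mW/cm², 10 J/cm², then were incubated 20 h or 68 h more. Dark plates were run in parallel without irradiation. MTT was added for 4 h, formazan dissolved in 10 % SDS, absorbance read at 570 nm. EC50 ± SD.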

[2] = test system: G-361; experiment: Cytotoxicity against human G361 cells pretreated for 4 hrs followed by light irradiation of 10 J/cm2 at 414 nm measured after 68 hrs by MTT assay; type: functional, cell-based; conditions: G-361, light or radiation study; summary of the method: as §1
[3] = test system: G-361; experiment: Cytotoxicity against human G361 cells under dark condition measured after 72 hrs by MTT assay; type: functional, cell-based; conditions: G-361, 72 h; summary of the method: as §1

SMILES: CC1(C)C(/C=C/c2ccc([N+](=O)[O-])cc2)=Nc2ccc3ccccc3c21
- EC50 at 72 h [1]: 6 µM
- EC50 [2]: 0.8 µM
- EC50 [3]: 5.7 µM

SMILES: CC1(C)C(/C=C/c2ccccc2)=Nc2ccc3ccccc3c21
- EC50 [2]: 2.8 µM
- EC50 [3]: 6.5 µM

SMILES: COc1ccc(/C=C/C2=Nc3ccc4ccccc4c3C2(C)C)cc1
- EC50 [2]: 5.2 µM
- EC50 [3]: 9.5 µM

SMILES: CC1(C)C(/C=C/c2cccc(C(F)(F)F)c2)=Nc2ccc3ccccc3c21
- EC50 at 72 h [1]: > 10 µM
- EC50 [2]: 1.3 µM
- EC50 [3]: 7.6 µM

SMILES: CC1(C)C(/C=C/c2cc(C(F)(F)F)cc(C(F)(F)F)c2)=Nc2ccc3ccccc3c21
- EC50 at 72 h [1]: > 10 µM
- EC50 [2]: 1.3 µM
- EC50 [3]: > 10 µM

SMILES: CC1(C)C(/C=C/c2cccc([N+](=O)[O-])c2)=Nc2ccc3ccccc3c21
- EC50 at 72 h [1]: 5 µM
- EC50 [2]: 0.4 µM
- EC50 [3]: 2.9 µM

SMILES: CN(C)c1ccc(/C=C/C2=Nc3ccc4ccccc4c3C2(C)C)cc1
- EC50 [2]: > 10 µM
- EC50 [3]: > 10 µM

SMILES: CC1(C)C(/C=C/c2ccc(C#N)cc2)=Nc2ccc3ccccc3c21
- EC50 at 72 h [1]: 6.7 µM
- EC50 [2]: 0.5 µM
- EC50 [3]: 5.1 µM

SMILES: CC1(C)C(/C=C/c2ccc(F)c([N+](=O)[O-])c2)=Nc2ccc3ccccc3c21
- EC50 [2]: 1.8 µM
- EC50 [3]: 7.9 µM

SMILES: CCN(CC)c1ccc(/C=C/C2=Nc3ccc4ccccc4c3C2(C)C)cc1
- EC50 [2]: > 10 µM
- EC50 [3]: > 10 µM

SMILES: CC1(C)C(/C=C/c2ccc(F)c(C#N)c2)=Nc2ccc3ccccc3c21
- EC50 [2]: 1.4 µM
- EC50 [3]: 6.9 µM

SMILES: CC1(C)C(/C=C/c2ccc(Cl)c([N+](=O)[O-])c2)=Nc2ccc3ccccc3c21
- EC50 at 72 h [1]: > 10 µM
- EC50 [2]: 0.3 µM
- EC50 [3]: 7.2 µM

SMILES: CC1(C)C(/C=C/c2cc([N+](=O)[O-])ccc2Cl)=Nc2ccc3ccccc3c21
- EC50 [2]: 7.9 µM
- EC50 [3]: > 10 µM

SMILES: CC1(C)C(/C=C/c2ccc(C(F)(F)F)cc2)=Nc2ccc3ccccc3c21
- EC50 [2]: 0.9 µM
- EC50 [3]: 4 µM

SMILES: CC1(C)C(/C=C/c2cccc(C#N)c2)=Nc2ccc3ccccc3c21
- EC50 [2]: 0.9 µM
- EC50 [3]: 3.7 µM

SMILES: CC1(C)C(/C=C/c2ccc(F)cc2)=Nc2ccc3ccccc3c21
- EC50 [2]: 4.1 µM
- EC50 [3]: 7.3 µM

SMILES: CC1(C)C(/C=C/c2ccc(Br)cc2)=Nc2ccc3ccccc3c21
- EC50 at 72 h [1]: > 10 µM
- EC50 [2]: 1.3 µM
- EC50 [3]: 7.6 µM

SMILES: CC1(C)C(/C=C/c2ccccc2[N+](=O)[O-])=Nc2ccc3ccccc3c21
- EC50 at 72 h [1]: > 10 µM
- EC50 [2]: 1.1 µM
- EC50 [3]: 7.8 µM

SMILES: CC1(C)C(/C=C/c2ccc(C#N)c(F)c2)=Nc2ccc3ccccc3c21
- EC50 at 72 h [1]: 7.2 µM
- EC50 [2]: 0.6 µM
- EC50 [3]: 6.2 µM

SMILES: Cc1ccc(/C=C/C2=Nc3ccc4ccccc4c3C2(C)C)cc1[N+](=O)[O-]
- EC50 at 72 h [1]: 8 µM
- EC50 [2]: 0.9 µM
- EC50 [3]: 6.6 µM
